# Laboratory results from the EternaBench riboswitch data.
# Test system: MS2 coat protein
# Assay: apparent Kd, MS2 coat protein; higher = weaker binding; RNA-MaP array; FMN 200 µM where present
# In short: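 The titrant was SNAP-549-labelled MS2 coat protein, run from 0.7 or 1.5 nM in doubling steps to 3 µM. It was applied to designs transcribed by stalled E. coli RNA polymerase on Illumina sequencing-chip clusters, without ligand first and then with constant ligand, in 100 mM Tris-HCl pH 7.5, 80 mM KCl, 4 mM MgCl2, BSA, DTT, yeast tRNA and Tween-20. The apparent Kd is the median of filtered per-cluster binding-curve fits, with green signal normalised to red-channel RNA signal and control-cluster median Fmax.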
# [1] = designed as: OFF switch for flavin mononucleotide, no ligand
# [2] = ligand present: flavin mononucleotide, designed as: OFF switch for flavin mononucleotide
# [3] = designed as: ON switch for flavin mononucleotide, no ligand
# [4] = ligand present: flavin mononucleotide, designed as: ON switch for flavin mononucleotide
Sequence,apparent Kd [1] [nM],apparent Kd [2] [nM],apparent Kd [3] [nM],apparent Kd [4] [nM]
UGGACCGAGCUGUCGGUUGACUCUAAGGAUAUGACAUGAGGAUCACCCAUGUGGGAUCUAAAUUGUCAGAAGGUGGGUUCUGGG,95,51,,
UUAGCAACAUGAGGAUCACCCAUGUAGGAUAUCGCUAUUGUAAUCAUGAAACAUGAUUACAAUAGCGAGAAGGACAUAUGCUAA,6.42,9.48,,
UAGCUUGACGCAGGAUAUCCAAGGCUGAAAUGAGGAGAAGGGCGCCAAACAUGAGGAUCACCCAUGUAUUAUGCAGGGUCCUCG,302,152,,
UUAUUAGCAGGAUAUAUCCACGACCACAUGAGGAUCACCCAUGUGGCCGCUUGAGGUUGUAUAGAAGGGCUUUAUU,15.3,14.6,,
CAUCUGUGAGGAUAUGGUGAGUAGUGCCUGAGCGCUGCUCACCAGAAGGCACAUGAGGAUCACCCAUGUAUGAA,52.6,214,,
ACACGGUAUGUAGGAUAUGCAUAGCAUUGCUAUGCAGAAGGACAUGAGGAUCACCCAUGUAUGUAUUCCAUACUAAUCCCGUGA,5.78,5.88,,
AUGUUUCAUGUAGGAUAUGCAUAGCGUUGCUAUGCAGAAGGACAUGAGGAUCACCCAUGUAUAUUAUCAUUACAUAUCAUACAU,45.7,546,,
CCUCAUUGGCAGGAUAUCAGCACUAACGUGGUAUGAGAAGGGUCGACAUGAGGAUCACCCAUGUCAAUUGUCUG,31.2,122,,
AAGGUACGAGGAUAUGCAUAGAUACAGACACAUGUUCAAGUACAUGAGGAUCACCCAUGUAGAAGGCGUAUAUA,43.5,61.8,,
GCCAACUCAUGAGGAUAUGGCACCUUAUUGGUGCCAGAAGGCGUGUCAAUUGACAUGAGGAUCACCCAUGUAUUAUAGUUGGCA,,,446,70.3
CUUAUUUUCGAAGGAUAUGGAUACAUGAGGAUCACCCAUGUAUAAAAUGAGAUCUAUUAUAUGAUCCAGAAGGUCGUUGUUUAU,33.4,59.2,,
AGUUUCUUGUAAGGAUAUACUAGCGAUAAGCUAGUAGAAGGUACUGUCUAUUGUAUCACUAUUUUACAUGAGGAUCACCCAUGU,,,7.13,6.2
CGCUAGUCAGGAUAUACGCACAUGUCACCAGACGUGAAGGGACAUGAGGAUCACCCAUGUAGAAGGGACUAGCA,87.9,203,,
AAUAAACUCACAGGAUAUAGCAGAGGUCACGUGAACUUACAGGCGACGAUGCUAGAAGGGUGACCACAUGAGGAUCACCCAUGU,,,862,135
GUCGGAAACGACAAAAGUAGCAUACGAGAAGGCUGAUCCACGACAUGAGGAUCACCCAUGUAUUUAGAGGAUAUUGGAUGCUAC,,,134,21.6
CCAUGGCAUGUAGGAUAUAUCUGACAAAGUCAGAUAGAAGGACAUGAGGAUCACCCAUGUAAACCGAAAGGAACAUAGCCAUGG,6.36,6.96,,
GCGAGGACGGCAGGAUAUUGACAUGAGGAUCACCCAUGUAUUUGGGAGUGUUCACUGAAUUCUUACGAGAAGGGCCGUCCACGC,312,261,,
UGUCGGAGCAGAGGAUAUUACAUGAGGAUCACCCAUGUAUGAACCAAUUGCUGGAAACAGCAAUGUAAGAAGGCUGCUCCGACA,5.04,9.44,,
GUUAAGAACUAAGGAUAUUGAAUACAUAUGUUUAACAUGAGGAUCACCCAUGUGGGUUGCGGUAUCGAGAAGGUAGAAUAAUAG,,,115,113
AUACUCGUUGUGAGGAUAUCGUUUUCUUUACGGAUCGAGAAGGCACAUGAGGAUCACCCAUGUUUGACGUGAAU,33.7,162,,
AAGUAACAUGAGGAUCACCCAUGUGAGGAUAUGAUUUAAGUUGUAAAAGUAAUAAAGGUCAGAAGGUAUGUGAA,62.1,61.1,,
GCCGUAAAUGUGAGGAUAUACCUAUGGAAACAUAGGUAGAAGGCACAUGAGGAUCACCCAUGUCCUUAAUCGGC,447,406,,
CUGAAGAUAUCAGGAUAUCUAUUUCCUACAUGAGGAUCACCCAUGUAGGUGAUCAGCCAAGUAAAGGAGAAGGGAUAUCUUUAG,,,32.3,9.78
CGAUAUUAUAGAGGAUAUGUUUAACAUGAGGAUCACCCAUGUGAGGUGGAAUUAAUGUAUAACUUACAGAAGGCUAUACAAUCG,417,500,,
UAAUUAUUUGUGGUAAUACACUAUGAGGAUAUCAAGGAAUAUAACAUGAGGAUCACCCAUGUGAAUGAGAAGGCAUUAUUUAUA,,,14.9,9.81
AGCUAGUCAGGAUAUACAAACAUGUCAAAAGACGUGAAGAGACAUGAGGAUCACCCAUGUAGAAGGGACUAGCA,26.6,70.9,,
GGGUACAUCGGAGGAUAUCAUGUAAAUACAUGAGGAUCACCCAUGUCGAUGGAGACAUCGGAGAUUGAGAAGGCCGAUGAACCG,,,165,8.52
UGUAUGGACAGAGGAUAUGCCGAUAGGAUCUACUAUCGAAGAAUCCUCACAUGAGGAUCACCCAUGUAGAAGGCUGUCCAUACU,25.3,150,,

Sequence,apparent Kd [1] [nM],apparent Kd [2] [nM],apparent Kd [3] [nM],apparent Kd [4] [nM]
GUGCUACAGCUGCGCACGAGACAUGAGGAUCACCCAUGUGACAGAAGGGACUUGUUAAAGGUAGGUCAGGAUAUGUCUUAAAAG,,,148,44.2
AUACCUUAUGAGAAGGCGAUCAUGAAACAUGAUCGAGGAUAUCAUGUAAACAUGAGGAUCACCCAUGUAUGGGUAUUAUGGUAU,,,57.4,10.9
UCAUUUCUGUAAGGAUAUAUAAACAUGACGAUACAUGAGGAUCACCCAUGUGUAGAAGGUACAAAUACAUAUAAUGCAAUGUUC,14.8,12.9,,
ACAGCGUGAGGAUAUACAUGAGGAUCACCCAUGUAUGGCAGGUUAUCCUGUCGUAUGUGUAGAAGGCACGCUGU,60.3,73.7,,
UGUAUGGACAGAGGAUAUACCGAUAGGAUCUACUAUCGAACAAUCCUCACAUGAGGAUCACCCAUGUAGAAGGCUGUCCAUACU,24.1,283,,
GUGGUUGUCGUAGGAUAUGUAGGAUAUUCCUACAUGAGGAUCACCCAUGUUCGCAUGGAAGAAGGACAGAAGGACGAUGACCAA,,,1160,9.11
CGAUGUUAUGCAGGAUAUCUCUCUUGUUAGAGGAGAGAAGGGCAUAGGGAGACAUACGCCUUAUUACAUGAGGAUCACCCAUGU,9.38,8.24,,
UUCAUCAAUGAAGGAUAUCUAUGUCCAACAUGAGGAUCACCCAUGUUGAGGAUCACCUAUGUAAAGGAGAAGGUUAAUAUAACU,,,6.96,6.42
AGCUACGUUUCGUAGCAGUGUCAUCGAGAAGGCCUUAUUACAUGAGGAUCACCCAUGUAUGCAUGGGAGGAUAUCGAUGAUACA,,,13.9,5.25
UGGUACAUGAGGAUCACCCAUGUAAGAGCCCUCAUGCGAUGUAGAAGGAUAAUGCGAGUAGUGCUAUAGGAUAUACAUGAGUUU,225,207,,
CUAUCGAGGUAACUCGCUAUCACACCAGAAGGGACGGAGGCACAUGAGGAUCACCCAUGUCCUAGUCAGGAUAUGGGUGAGUAG,,,17.6,5.07
AAACAUGUCCGAGGAUAUCUGGAAACAUUUUCAAGAGAAGGCGGACAUGAGGAUCACCCAUGUCUCUCCUCAUCAAAUCCAAGU,21.4,148,,
GAGUACUGAGGAUAUACAUGAGGAUCACCCAUGUGUUCCAGCUAGGAAACUAGCAAAAGUAGAAGGCAGUACUG,19.5,156,,
CAGCGAAAGCUGAAUCUGUAGAGAGAGGAUAUACAAGAUAUCAUCCAUACAUGAGGAUCACCCAUGUAGAAGGCUCUCUACAGU,5.03,7.23,,
ACGUGUCGUGUAGGAUAUGACACAGGAAACUGGUCAGAAGGACAUGAGGAUCACCCAUGUAAAAUGUUUAAGAAUGACGUAUGC,49.3,94.9,,
GCGCGGAACCUAGGAUAUCCGGCAUGGACGGGUGGUAGGUCUCCCACAUGAGGAUCACCCAUGUAGGAGAAGGAGGAUCACGGG,6.17,6.83,,
UGAUCGAAAGAUCAUAGAUUCUGCUAGGAUAUGCAGGAGUUGCGCUUUACAUGAGGAUCACCCAUGUAGAAGGAGUAGAGUCUA,6.77,8.88,,
GUAGCAUGCCAAGGAUAUUCAUAUAGUAGGCAAACAUGAGGAUCACCCAUGUAAUGAGAGCACUGGGAGAAGGUGGGAUGCUAC,,,28.6,21.4
CUUUUGUGAGGAUAUCAGUAGUAAUACAAUAGUAUUACUACUGAGAAGGCACAUGAGGAUCACCCAUGUUCCUU,16,29.5,,
CUCUUGUUAGGAUAUCAAACUGGCAGCGGAGCUGGCAGAAGUGAGAAGGGACAUGAGGAUCACCCAUGUAAGAA,69.2,228,,
UCUGCCGCCGUGAGGAUAUGCCCGCAAAAACGCGGGCAGAAGGCACAUGAGGAUCACCCAUGUCCCGCGGUUUU,13.9,33.6,,
CAGUACUGAGGAUAUACAUGAGGAUCACCCAUGUGUUCCAGCUAGGAAACUAGCAAUAGUAGAAGGCAGUACUG,20.1,315,,
GGACCGUGCAGAGUUCGCGGUCGGCAGGAUAUGACAUGAGGAUCACCCAUGUGAACUCCAUUGGGUCAGAAGGGCCACGACACA,19.8,78,,
GGGUACAUCGGAGGAUAUCAUGUAAAUACAUGAGGAUCACCCAUGUCGAUGGAGACAUCGGAGAUUGAGAAGGCCAAUGUACCG,,,180,8.76
AGAAUGAUGUCAGGAUAUGACGCUGAGAGCACGUCAGAAGGGACAUGAGGAUCACCCAUGUCGGGCUAAUGAAGCUAUGGCACU,8.86,11.7,,
UAAGUUUAGGUAGGAUAUACUUUCAAUUUCUCUUUCCUUACAUGAGGAUCACCCAUGUUUACAUUGUAGAAGGACCACUAUGUU,31.8,26.8,,
UGUGUGUGACAGGAUAUGCUGGUUAUGAGACGGGUAGAAGGGUCUACAUGAGGAUCACCCAUGUGGCCGGUUGG,19,21.2,,
